Active and inactive are the calls of the source. No cut-off for these calls is given here.
How the values were obtained:
[1] = target: T1, Nuclear receptor subfamily 1 group I member 2 (Homo sapiens, UniProt O75469); experiment: Antagonist activity at PXR (unknown origin) transfected in human HepG2 cells assessed as inhibition of rifampicin-induced reporter gene transcription; format: cell-based
T1 sequence (O75469 whole entry): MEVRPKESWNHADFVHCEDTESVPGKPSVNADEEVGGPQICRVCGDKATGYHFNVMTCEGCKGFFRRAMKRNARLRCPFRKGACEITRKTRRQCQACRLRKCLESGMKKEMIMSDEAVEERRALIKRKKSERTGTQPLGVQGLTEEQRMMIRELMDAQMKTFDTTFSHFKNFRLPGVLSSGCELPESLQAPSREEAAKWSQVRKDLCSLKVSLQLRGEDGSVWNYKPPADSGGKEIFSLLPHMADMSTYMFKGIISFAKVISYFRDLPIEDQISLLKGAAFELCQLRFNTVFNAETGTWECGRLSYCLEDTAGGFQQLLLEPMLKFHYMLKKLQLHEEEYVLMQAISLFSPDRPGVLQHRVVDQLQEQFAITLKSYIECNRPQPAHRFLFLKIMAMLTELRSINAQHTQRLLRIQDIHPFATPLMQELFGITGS

[2] = target: T1, Nuclear receptor subfamily 1 group I member 2; experiment: Agonist activity at human PXR transfected in human HepG2 cells co-transfected with pSG5-RXR/pCMV-beta-galactosidase/p(CYP3A4)-TK-Luc at 10 uM after 18 hrs by luciferase reporter gene assay; format: cell-based; settings: hepg2, 18 h
In short: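 HepG2 seeded 5x10^4 cells/well in MEM/10% FBS, transfected (Fugene HD) with pSG5hPXR, pSG5-RXR, pCMV-β-galactosidase and PXRE luciferase reporter. At 24 h post-transfection, treated 18 h with compounds at 10 µM; rifaximin and solomonsterol A (10 µM) as reference agonists. Lysate luciferase read, normalised to β-galactosidase activity.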

[3] = target: T1, Nuclear receptor subfamily 1 group I member 2; experiment: Antagonist activity at human PXR transfected in human HepG2 cells co-transfected with pSG5-RXR/pCMV-beta-galactosidase/p(CYP3A4)-TK-Luc assessed as inhibition of rifaximin-induced transactivation at 50 uM after 18 hrs by luciferase reporter gene assay; format: cell-based; settings: hepg2, 18 h
In short: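 HepG2 transiently transfected with hPXR, RXR, β-galactosidase and PXRE-luciferase vectors; 24 h later exposed 18 h to rifaximin 10 µM plus compound at 50 µM. Luciferase in lysate measured and divided by β-galactosidase activity to correct for transfection efficiency.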

[4] = system: HepG2; experiment: Cytotoxicity against human HepG2 cells transfected with pSG5-PXR/pSG5-RXR/pCMV-beta-galactosidase/p(CYP3A4)-TK-Luc at 50 uM; format: ADME, cell-based; settings: hepg2, 50 µM
In short: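 Transfected HepG2 cells given rifaximin 10 µM plus compound at 50 µM for 18 h; cytotoxicity judged by morphological analysis.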

[5] = target: T1, Nuclear receptor subfamily 1 group I member 2; experiment: Antagonist activity at PXR in human HepG2 cells assessed as inhibition of rifaximin-induced CYP3A4 mRNA expression at 50 uM after 18 hrs by real time-PCR analysis; format: cell-based; settings: hepg2, 18 h
In short: (§1)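 HepG2 seeded 5x10^5 cells/well, grown to about 70% confluence, serum-starved 24 h, then treated 18 h with rifaximin 10 µM alone or with compound at 50 µM. PXR and CYP3A4 mRNA by real-time PCR in triplicate (40 cycles), normalised to GAPDH, 2^-ΔΔCt relative to untreated cells; mean of two experiments.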

[6] = system: HepG2; experiment: Downregulation of PXR mRNA expression in rifaximin-treated human HepG2 cells at 50 uM after 18 hrs by real time-PCR analysis; format: functional, cell-based; in short: as §1
[7] = target: T1, Nuclear receptor subfamily 1 group I member 2; experiment: Antagonist activity at human PXR transfected in human HepG2 cells co-transfected with pSG5-RXR/pCMV-beta-galactosidase/p(CYP3A4)-TK-Luc assessed as inhibition of rifaximin-induced transactivation after 18 hrs by luciferase reporter gene assay; format: cell-based; settings: for inhibition (INH): human, hepg2, 18 h
In short: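 PXR/RXR/β-gal/PXRE-luciferase-transfected HepG2 cells, 24 h post-transfection, co-treated 18 h with 10 µM rifaximin and compound at 10, 25 and 50 µM. β-galactosidase-normalised luciferase signal used to fit concentration-response curves for IC50.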

[8] = target: T1, Nuclear receptor subfamily 1 group I member 2; experiment: Antagonist activity at human PXR transfected in African green monkey CV1 cells assessed as inhibition of SR12813-induced transactivation after 24 hrs by luciferase reporter gene assay; format: cell-based, CV-1

Structure (SMILES) | Activity [2] | inhibition (INH) [3] | further results
Cc1ccc(SC(=O)c2c(C)noc2-c2cc(C)on2)cc1 |  |  | IC50 [1]: 0.85 µM
Cc1c(-c2ccc(OS(=O)(=O)[O-])cc2)[nH]c2ccc(OS(=O)(=O)[O-])cc12.[Na+].[Na+] | Not Active | Not Active | 
Cc1c(-c2ccc(OS(=O)(=O)[O-])cc2)[nH]c2ccc(OCCOS(=O)(=O)[O-])cc12.[Na+].[Na+] | Not Active | Not Active | 
CO[C@H]1/C=C/O[C@@]2(C)Oc3c(C)c(O)c4c(O)c(c5c(nc6cc(C)ccn65)c4c3C2=O)NC(=O)/C(C)=C\C=C\[C@H](C)[C@H](O)[C@@H](C)[C@@H](O)[C@@H](C)[C@H](OC(C)=O)[C@@H]1C [RIFAXIMIN] | Active |  | 
Cc1c(-c2ccc(O)cc2)[nH]c2ccc(O)cc12 | Not Active | Active | 
Cc1c(-c2ccc(O)cc2)[nH]c2ccc(OCCCO)cc12 | Not Active | Active | 
Cc1c(-c2ccc(OS(=O)(=O)[O-])c(OS(=O)(=O)[O-])c2)[nH]c2ccc(OCCCOS(=O)(=O)[O-])cc12.[Na+].[Na+].[Na+] | Not Active | Not Active | 
C[C@H](CCCOS(=O)(=O)[O-])[C@H]1CC[C@H]2[C@@H]3CC[C@H]4C[C@H](OS(=O)(=O)[O-])[C@@H](OS(=O)(=O)[O-])C[C@]4(C)[C@H]3CC[C@]12C.[Na+].[Na+].[Na+] [SOLOMONSTEROL A] | Active |  | 
Cc1c(-c2ccc(OS(=O)(=O)[O-])cc2)[nH]c2ccc(OCCCOS(=O)(=O)[O-])cc12.[Na+].[Na+] | Not Active | Not Active | 
O=c1oc2cc(O)ccc2c2oc3cc(O)ccc3c12 [COUMESTROL] |  |  | IC50 [8]: 12 µM

Second part, led by results:

Activity [2] | inhibition (INH) [3] | Structure (SMILES) | further results
Not Active | Not Active | Cc1c(-c2ccc(OS(=O)(=O)[O-])c(OS(=O)(=O)[O-])c2)[nH]c2ccc(OS(=O)(=O)[O-])cc12.[Na+].[Na+].[Na+] | 
 | Active | CCCn1c(-c2ccc(O)c(O)c2)c(C)c2cc(O)ccc21 | Activity [4]: Toxic
 | Active | COc1ccc2[nH]c(-c3ccc(OC)c(OC)c3)c(C)c2c1 | Activity [4]: Non-toxic
Not Active | Active | Cc1c(-c2ccc(O)c(O)c2)[nH]c2ccc(O)cc12 | inhibition (INH) [5]: Active; Activity [6]: Active; IC50 [7]: 11 µM; inhibition (INH) [7]: Dose-dependent effect
 | Active | COc1ccc2c(c1)c(C)c(-c1ccc(OC)c(OC)c1)n2C | Activity [4]: Toxic
Not Active | Active | Cc1c(-c2ccc(O)cc2)[nH]c2ccc(OCCO)cc12 | 
 | Active | Cc1c(-c2ccc(O)c(O)c2)n(C)c2ccc(O)cc12 | Activity [4]: Toxic
 | Active | Cc1c(-c2ccc(O)c(O)c2)n(Cc2ccccc2)c2ccc(O)cc12 | Activity [4]: Toxic
Not Active | Active | Cc1c(-c2ccc(O)c(O)c2)[nH]c2ccc(OCCO)cc12 | 
Not Active | Active | Cc1c(-c2ccc(O)c(O)c2)[nH]c2ccc(OCCCO)cc12 | inhibition (INH) [5]: Active; Activity [6]: Active; IC50 [7]: 14 µM; inhibition (INH) [7]: Dose-dependent effect
